Measurements: ChEMBL document CHEMBL1123289, “Structure-activity relationships of dopaminergic 5-hydroxy-2-aminotetralin derivatives with functionalized N-alkyl substituents” (J Med Chem, 1986)
pIC50: −log10 of the molar value.

Assays:
[1] = Dopamine receptor binding affinity by displacing the radioligand [3H]-dopamine from dopamine receptor.; parameters: species or system Bos taurus
Procedure, shortened: (§1)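 Radioligand displacement was run on membrane fractions from calf caudate nucleus, with [3H]DA or [3H]spiroperidol as the labelled ligand.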

[2] = Dopamine receptor binding affinity by displacing the radioligand [3H]spiroperidol from dopamine receptor.; parameters: species or system Bos taurus; procedure, shortened: as §1
Rattus norvegicus = experiment: Compound was evaluated for the contralateral turning in 6-hydroxy-dopamine-lesioned rats administered intraperitoneally at the dose 1 mg/kg; type: functional; details: route intraperitoneal
Procedure, shortened: (§2)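 Rats carrying a unilateral lesion of the nigrostriatal pathway were scored for induced turning toward the side contralateral to the lesion, using an Ungerstedt-type rotation procedure.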

[3] = biological target: T1, Dopamine receptor (Rattus norvegicus) (UniProt P25115+P19020+P30729+P18901+P61169); experiment: Evaluation for contralateral turning in 6-hydroxy-dopamine-lesioned rats administered intraperitoneally at the dose 1 mg/kg duration; type: functional, organism-based; parameters: dose 1 mg/kg; procedure, shortened: as §2
[4] = biological target: T1, Dopamine receptor (Rattus norvegicus); experiment: Evaluation for contralateral turning in 6-hydroxy-dopamine-lesioned rats administered intraperitoneally at the dose 1 mg/kg Maximum intensity (turnings/min); type: functional, organism-based; parameters: dose 1 mg/kg; procedure, shortened: as §2
[5] = biological target: T1, Dopamine receptor (Rattus norvegicus); experiment: Evaluation for contralateral turning in 6-hydroxy-dopamine-lesioned rats administered intraperitoneally at the dose 1 mg/kg total turnings; type: functional, organism-based; parameters: dose 1 mg/kg; procedure, shortened: as §2

| SMILES | pIC50 [1] | pIC50 [2] | Duration [3] [h] | Max intensity [4] [turns min-1] | Total turnings [5] | Duration (Rattus norvegicus) [h] | Max intensity (Rattus norvegicus) [turns min-1] | Total turnings (Rattus norvegicus) |
| --- | --- | --- | --- | --- | --- | --- | --- | --- |
| CCCN(CCCNC(C)=O)C1CCc2c(O)cccc2C1 (stereo not drawn) | 6.72 | 5.74 |  |  |  | 4 | 1.6 | 159 |
| CCCN(CCCNS(=O)(=O)N(C)C)C1CCc2c(O)cccc2C1 (stereo not drawn) | 7.00 | 6.43 |  |  |  | 4 | 7.6 | 857 |
| CCCN(CCCSC)C1CCc2c(O)cccc2C1 (single isomer, unassigned; (-)) [listing 1 of 2 here] |  |  | 7 | 15.2 | 3590 |  |  |  |
| CCN(CC)S(=O)(=O)N[C@H]1C[C@@H]2c3cccc4[nH]cc(c34)C[C@H]2N(C)C1 [ETISULERGINE] | 6.92 | 7.60 |  |  |  | >7 | 11.8 | 3688 |
| CCCN1C[C@H](CSC)C[C@@H]2c3cccc4[nH]cc(c34)C[C@H]21 [PERGOLIDE] | 7.74 | 6.84 | > 7 | 9.7 | 1800 |  |  |  |
| CCCN(CCCC(=O)NC)C1CCc2c(O)cccc2C1 (stereo not drawn) | 7.42 | 6.08 |  |  |  | 6 | 6.4 | 413 |
| CN1C[C@@H](CC#N)C[C@@H]2c3cccc4[nH]cc(c34)C[C@H]21 [DELERGOTRILE] | 6.58 | 6.28 | > 7 | 14.4 | 2610 |  |  |  |
| CCCN(CCCSC)C1CCc2c(O)cccc2C1 (stereo in doubt; 12) [listing 1 of 2 here] |  |  | 7 | 9.8 | 1980 |  |  |  |
| CCCN(CCC)C1CCc2c(O)cccc2C1 (stereo not drawn) [5-OH-DPAT] | 7.31 | 5.87 | 6 | 22.7 | 2540 |  |  |  |
| C=CCCCN(CCC)C1CCc2c(O)cccc2C1 (stereo not drawn) | 7.32 | 6.40 | 7 | 7.7 | 1740 |  |  |  |
| CCCN(CCCS(C)(=O)=O)C1CCc2c(O)cccc2C1 (stereo not drawn) | 6.96 | 5.73 |  |  |  | 1 | 5.7 | 531 |
| CCCN(CCCN=[N+]=[N-])C1CCc2c(O)cccc2C1 (stereo not drawn) | 7.24 | 6.28 | 7 | 6.7 | 1860 |  |  |  |
| CCCN(CCCNC(=O)OCC)C1CCc2c(O)cccc2C1 (stereo not drawn) | 7.11 | 6.28 |  |  |  | 5 | 10.4 | 1216 |
| CCCN(CCCc1ccccc1)C1CCc2c(O)cccc2C1 (stereo not drawn) | 7.32 | 6.85 | 5 | 6.6 | 656 |  |  |  |
| CCCN(CCc1ccccc1)C1CCc2c(O)cccc2C1 (stereo not drawn) | 7.40 | 6.74 | 6 | 8.7 | 1520 |  |  |  |
| CCCN(CCNS(=O)(=O)N(CC)CC)C1CCc2c(O)cccc2C1 (stereo not drawn) | 7.39 | 6.66 |  |  |  | 3 | 7.8 | 1015 |
| CCCN(CCCC(=O)OC)C1CCc2c(O)cccc2C1 (stereo not drawn) | 6.85 | 6.04 |  |  |  |  |  | <150 |
| CN(CCCC#N)C1CCc2c(O)cccc2C1 (stereo not drawn) | 6.30 | 5.46 |  |  | < 150 |  |  |  |
| CCCN(CCCNC(=O)N(CC)CC)C1CCc2c(O)cccc2C1 (stereo not drawn) | 6.66 | 5.89 |  |  |  |  |  |  |

The next lines start with results.

| pIC50 [1] | pIC50 [2] | Duration [3] [h] | Max intensity [4] [turns min-1] | Total turnings [5] | SMILES | Duration (Rattus norvegicus) [h] | Max intensity (Rattus norvegicus) [turns min-1] | Total turnings (Rattus norvegicus) |
| --- | --- | --- | --- | --- | --- | --- | --- | --- |
| 7.43 | 6.43 |  |  |  | CCCN(CCCC#N)C1CCc2c(O)cccc2C1 (stereo in doubt; (-)-3) [listing 1 of 2 here] |  |  |  |
| 6.82 | 5.66 | 2 | 7.4 | 347 | CCCN(CCCOC)C1CCc2c(O)cccc2C1 (stereo not drawn) |  |  |  |
| 6.73 | 5.84 | 3 | 10.2 | 721 | CCCN(CCCO)C1CCc2c(O)cccc2C1 (stereo not drawn) |  |  |  |
| 7.34 | 5.99 | 7 | 12.5 | 2660 | CCCN(CCCCl)C1CCc2c(O)cccc2C1 (stereo not drawn) |  |  |  |
| 7.46 | 6.10 |  |  |  | CCCN(CCCC#N)C1CCc2c(O)cccc2C1 (stereo in doubt; 3) [listing 1 of 2 here] |  |  |  |
| 5.70 | 5.34 |  |  |  | CCCN(CCCN)C1CCc2c(O)cccc2C1 (stereo not drawn) |  |  |  |
| 6.31 | 5.46 |  |  |  | CCCN(CCCC#N)C1CCc2c(O)cccc2C1 (single isomer, unassigned; (+)) |  |  |  |
|  |  | 6 | 12 | 3260 | CCCN(CCCC#N)C1CCc2c(O)cccc2C1 (stereo in doubt; (-)-3) [listing 2 of 2 here] |  |  |  |
| 7.17 | 6.04 |  |  | < 150 | CCN(CCCC#N)C1CCc2c(O)cccc2C1 (stereo not drawn) |  |  |  |
| 7.04 | 5.82 | 4 | 10.8 | 1460 | CCCN(CCCCC#N)C1CCc2c(O)cccc2C1 (stereo not drawn) |  |  |  |
| 7.42 | 6.64 |  |  |  | CCCN(CCCSC)C1CCc2c(O)cccc2C1 (single isomer, unassigned; (-)) [listing 2 of 2 here] |  |  |  |
| 6.89 | 5.12 |  |  | < 150 | CCCN(CCC#N)C1CCc2c(O)cccc2C1 (stereo not drawn) |  |  |  |
| 7.37 | 6.66 |  |  |  | CCCN(CCCSC)C1CCc2c(O)cccc2C1 (stereo in doubt; 12) [listing 2 of 2 here] |  |  |  |
|  |  | 3 | 10.3 | 1170 | CCCN(CCCC#N)C1CCc2c(O)cccc2C1 (stereo in doubt; 3) [listing 2 of 2 here] |  |  |  |
